Calls of active or inactive are those of the source.
How the values were obtained:
[1] = molecular target: Acetylcholinesterase (Homo sapiens, UniProt P22303); assay: Mixed-type inhibition of recombinant human AChE assessed as inhibition constant using acetylthiocholine iodide as substrate by Cornish-Bowden plot analysis
Method in brief: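 Kinetics on human recombinant AChE with acetylthiocholine at 0.113–0.566 mM and inhibitor at 0.17–1.36 nM. Lineweaver–Burk plots were fitted by weighted least squares. Ki was taken as the negative x-intercept of a replot of slopes vs [I]. K'i came from a plot of apparent 1/vmax vs [I]. Two independent experiments, each in triplicate.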

[2] = molecular target: Acetylcholinesterase (Electrophorus electricus) (UniProt O42275); assay: Displacement of propidium iodide from PAS-region of electric eel AChE assessed as decrease in fluorescence intensity at 4 to 64 uM by spectrofluorimetric analysis relative to control; design: scale not given: the % may be the effect or the level left; settings: dose 4-64 µM
Method in brief: (§1)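 Back-titration fluorescence assay using electric eel AChE (type VI-S). Inhibitor was added in successive aliquots from a MeOH stock. Emission was read at 602 nm with excitation at 535 nm, after subtracting blanks. […] Three independent experiments.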

[3] = test system: Mus musculus; assay: (§2) Antialzheimer activity in 6 months young APP/PS1 double mutant-transgenic mouse model assessed as postsynaptic potential in CA3 region of hippocampus at 2 mg/kg, ip administered thrice a week for 4 weeks followed by stimulation with 1 to 10 uA EPSP by fluorescence microscopy based electrophysiology method (reference value: 0.269 +/- 0.072 mV/ms); format: functional
Method in brief: (§3)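 Hippocampal slices from male APP/PS1 mice given 2 mg/kg i.p. in saline (or saline alone), three times per week for 4 weeks. Input–output curves were built from evoked fEPSP slopes and fiber volley amplitudes, with values taken at the maximum current intensity. Mean ± SEM of 9 slices from 3 mice per group; two-way ANOVA with Bonferroni post hoc.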

[4] = test system: Mus musculus; assay: Memory enhancement effect in 6 months young APP/PS1 double mutant-transgenic mouse model at 2 mg/kg, ip administered thrice a week for 4 weeks by memory flexibility text; format: functional, organism-based
Method in brief: (§4)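 Memory flexibility test in male APP/PS1 mice treated i.p. with 2 mg/kg in saline (or vehicle), three times weekly for 4 weeks. The number of trials to reach criterion was counted on each testing day over 4 days. Mean ± SEM, n = 7 per group; one-way ANOVA with Bonferroni post hoc.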

[5] = test system: Mus musculus; assay: Antialzheimer activity in 6 months young APP/PS1 double mutant-transgenic mouse model assessed as amyloid beta40 levels in hippocampus at 2 mg/kg, ip administered thrice a week for 4 weeks by ELISA; format: functional, organism-based
Method in brief: (§5)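 Male APP/PS1 mice received 2 mg/kg i.p. in saline (or vehicle), three times weekly for 4 weeks. After the behavioral tests, hippocampus was collected and Aβ40 and Aβ42 were measured with a specific ELISA kit. Mean ± SEM, n = 7 mice per group; one-way ANOVA with Bonferroni post hoc.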

[6] = test system: Mus musculus; assay: Cognitive enhancing effect in 6 months young APP/PS1 double mutant-transgenic mouse model assessed as effect on time spent on moving along the field at 2 mg/kg, ip administered thrice a week for 4 weeks by LOF test; format: functional, organism-based
Method in brief: (§6)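 Open-field locomotor test in male APP/PS1 mice after 2 mg/kg i.p. in saline (or vehicle), three times per week for 4 weeks. Read-outs were time spent moving and number of crossings of the central area of a transparent cage. Mean ± SEM, n = 7 per group; one-way ANOVA with Bonferroni post hoc.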

[7] = molecular target: Cholinesterase (Homo sapiens, UniProt P06276); assay: Inhibition of human serum BChE using butyrylthiocholineiodide as substrate preincubated for 20 mins followed by substrate addition by Ellman's method; format: cell-free
Method in brief: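 Enzyme was 0.02 U/mL human recombinant AChE or human serum BChE. Non-enzymatic hydrolysis was corrected. IC50 came from a % inhibition vs log[I] regression. Selectivity = IC50 hBChE/IC50 hAChE. Mean ± SEM of ≥2 experiments, each in duplicate/triplicate.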

[8] = Drug concentration in wild type C57BL6 mouse plasma at 2 mg/kg, ip thrice a week for 2 weeks observed after 4 hrs post last dose by HPLC/MS/MS analysis; settings: plasma
[9] = Drug distribution in wild type C57BL6 mouse kidney at 2 mg/kg, ip thrice a week for 2 weeks observed after 4 hrs post last dose by HPLC/MS/MS analysis; format: ADME, organism-based; settings: in vivo, 336 h
[10] = test system: Mus musculus; assay: Antiinflammatory activity in 6 months young APP/PS1 double mutant-transgenic mouse model assessed as reduction in GFAP level in hippocampus at 2 mg/kg, ip administered thrice a week for 4 weeks by Hoechst staining based immunofluorescence analysis; format: functional, organism-based
Method in brief: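 Hippocampal GFAP immunofluorescence with Hoechst nuclear counterstain in male APP/PS1 mice after 2 mg/kg i.p. in saline (or vehicle), three times per week for 4 weeks. Mean ± SEM, n = 4 mice per group; one-way ANOVA with Bonferroni post hoc.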

[11] = test system: Mus musculus; assay: Cognitive enhancing effect in 6 months young APP/PS1 double mutant-transgenic mouse model assessed as increase in preference index for object at 2 mg/kg, ip administered thrice a week for 4 weeks by novel object localization test; format: functional, organism-based
Method in brief: (§7)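 Male APP/PS1 mice received 2 mg/kg i.p. in saline (or vehicle), three times per week for 4 weeks. Preference index = time exploring the relocated or novel object divided by total time exploring both objects. Mean ± SEM, n = 7 per group; one-way ANOVA with Bonferroni post hoc.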

[12] = test system: Mus musculus; assay: as §2, with “fiber volley amplitude” for “postsynaptic potential”, “0.719” for “0.269”, “0.175” for “0.072”; format: functional; method in brief: as §3
[13] = test system: Mus musculus; assay: Memory enhancement effect in 11 months old APP/PS1 double mutant-transgenic mouse model assessed as number of trials required to reach criterion at 2 mg/kg, ip administered thrice a week for 4 weeks measured on trail day 1 by memory flexibility text; format: functional; method in brief: as §4
[14] = test system: Mus musculus; assay: Cognitive enhancing effect in 6 months young APP/PS1 double mutant-transgenic mouse model assessed as effect on number of times animal crossing central area in transparent cage at 2 mg/kg, ip administered thrice a week for 4 weeks by LOF test; format: functional, organism-based; method in brief: as §6
[15] = test system: Mus musculus; assay: Memory enhancement effect in 11 months old APP/PS1 double mutant-transgenic mouse model assessed as number of trials required to reach criterion at 2 mg/kg, ip administered thrice a week for 4 weeks measured after 4 days by memory flexibility text; format: functional; method in brief: as §4
[16] = molecular target: Acetylcholinesterase (Electrophorus electricus) (UniProt O42275); assay: Displacement of propidium iodide from PAS-region of electric eel AChE assessed as decrease in fluorescence intensity by spectrofluorimetric analysis; method in brief: as §1
[17] = molecular target: Beta-secretase 1 (Homo sapiens) (UniProt P56817); assay: Inhibition of recombinant human BACE-1 at 1 uM using methoxycoumarin-Ser-Glu-Val-Asn-Leu-Asp-Ala-Glu-Phe-Lys-dinitrophenyl as substrate preincubated for 1 hr followed by substrate addition and measured after 15 mins by fluorescence based assay relative to control; settings: time 75.0 min
[18] = test system: Mus musculus; assay: Antialzheimer activity in 11 months old APP/PS1 double mutant-transgenic mouse model assessed as amyloid beta42 levels in hippocampus at 2 mg/kg, ip administered thrice a week for 4 weeks by ELISA (Rvb= 69.0 +/- 4.54 pg/ml); format: functional; method in brief: as §5
[19] = test system: Mus musculus; assay: Antialzheimer activity in 11 months old APP/PS1 double mutant-transgenic mouse model assessed as amyloid beta40 levels in hippocampus at 2 mg/kg, ip administered thrice a week for 4 weeks by ELISA (reference value: 8.65 +/- 0.44 pg/ml); format: functional; method in brief: as §5
[20] = test system: Mus musculus; assay: Cognitive enhancing effect in 11 months old APP/PS1 double mutant-transgenic mouse model assessed as increase in preference index for object at 2 mg/kg, ip administered thrice a week for 4 weeks by novel object localization test; format: functional, organism-based; method in brief: as §7

Chain of Beta-secretase 1 (Homo sapiens) (P56817 whole entry): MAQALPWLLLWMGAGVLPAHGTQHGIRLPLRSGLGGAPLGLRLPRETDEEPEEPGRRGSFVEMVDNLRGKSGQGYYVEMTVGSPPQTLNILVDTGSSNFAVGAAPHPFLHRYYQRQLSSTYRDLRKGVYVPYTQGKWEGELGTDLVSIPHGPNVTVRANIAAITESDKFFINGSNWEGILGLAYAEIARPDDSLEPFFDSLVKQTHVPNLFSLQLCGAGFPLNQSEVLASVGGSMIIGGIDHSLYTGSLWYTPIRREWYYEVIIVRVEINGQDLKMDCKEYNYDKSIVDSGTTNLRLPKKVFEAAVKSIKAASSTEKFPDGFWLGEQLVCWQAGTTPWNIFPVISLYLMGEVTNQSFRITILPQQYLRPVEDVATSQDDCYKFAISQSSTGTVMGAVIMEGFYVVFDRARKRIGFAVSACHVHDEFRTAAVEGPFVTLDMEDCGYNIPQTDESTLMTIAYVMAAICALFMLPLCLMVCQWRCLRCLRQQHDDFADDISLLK
Chain of Cholinesterase (P06276 whole entry): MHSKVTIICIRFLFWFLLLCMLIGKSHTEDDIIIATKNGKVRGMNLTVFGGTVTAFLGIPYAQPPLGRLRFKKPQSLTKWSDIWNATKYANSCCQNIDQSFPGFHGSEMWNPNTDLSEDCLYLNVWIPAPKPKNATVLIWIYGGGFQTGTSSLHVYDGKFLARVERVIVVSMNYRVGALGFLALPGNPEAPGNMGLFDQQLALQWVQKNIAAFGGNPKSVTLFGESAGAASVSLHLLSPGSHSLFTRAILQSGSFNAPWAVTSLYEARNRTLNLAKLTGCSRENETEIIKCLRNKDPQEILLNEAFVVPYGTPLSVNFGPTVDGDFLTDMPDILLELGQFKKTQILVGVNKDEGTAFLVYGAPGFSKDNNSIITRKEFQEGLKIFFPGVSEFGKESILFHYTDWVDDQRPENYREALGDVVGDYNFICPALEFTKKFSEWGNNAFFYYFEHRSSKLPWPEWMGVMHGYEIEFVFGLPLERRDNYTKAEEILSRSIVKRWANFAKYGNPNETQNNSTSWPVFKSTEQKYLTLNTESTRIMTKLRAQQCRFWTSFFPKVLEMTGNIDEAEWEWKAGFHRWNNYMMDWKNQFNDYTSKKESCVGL
Chain of Acetylcholinesterase (Electrophorus electricus) (O42275 24-633 limits assumed): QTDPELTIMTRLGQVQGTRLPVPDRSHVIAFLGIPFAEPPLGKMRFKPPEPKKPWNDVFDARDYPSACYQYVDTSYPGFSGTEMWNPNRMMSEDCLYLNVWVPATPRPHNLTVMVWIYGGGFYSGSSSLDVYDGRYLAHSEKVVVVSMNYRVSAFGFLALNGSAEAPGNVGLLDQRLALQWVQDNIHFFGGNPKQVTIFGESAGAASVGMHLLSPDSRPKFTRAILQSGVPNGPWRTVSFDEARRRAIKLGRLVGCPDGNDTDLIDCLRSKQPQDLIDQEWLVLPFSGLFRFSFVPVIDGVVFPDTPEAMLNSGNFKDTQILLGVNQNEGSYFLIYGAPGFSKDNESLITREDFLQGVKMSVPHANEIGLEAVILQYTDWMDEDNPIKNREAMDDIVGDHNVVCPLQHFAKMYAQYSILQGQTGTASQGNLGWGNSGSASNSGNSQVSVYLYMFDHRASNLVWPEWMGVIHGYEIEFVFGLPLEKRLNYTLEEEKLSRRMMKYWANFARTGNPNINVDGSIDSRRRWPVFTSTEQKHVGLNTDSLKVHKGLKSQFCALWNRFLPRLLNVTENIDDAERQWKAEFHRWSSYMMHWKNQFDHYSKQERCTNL
Chain of Acetylcholinesterase (P22303 whole entry): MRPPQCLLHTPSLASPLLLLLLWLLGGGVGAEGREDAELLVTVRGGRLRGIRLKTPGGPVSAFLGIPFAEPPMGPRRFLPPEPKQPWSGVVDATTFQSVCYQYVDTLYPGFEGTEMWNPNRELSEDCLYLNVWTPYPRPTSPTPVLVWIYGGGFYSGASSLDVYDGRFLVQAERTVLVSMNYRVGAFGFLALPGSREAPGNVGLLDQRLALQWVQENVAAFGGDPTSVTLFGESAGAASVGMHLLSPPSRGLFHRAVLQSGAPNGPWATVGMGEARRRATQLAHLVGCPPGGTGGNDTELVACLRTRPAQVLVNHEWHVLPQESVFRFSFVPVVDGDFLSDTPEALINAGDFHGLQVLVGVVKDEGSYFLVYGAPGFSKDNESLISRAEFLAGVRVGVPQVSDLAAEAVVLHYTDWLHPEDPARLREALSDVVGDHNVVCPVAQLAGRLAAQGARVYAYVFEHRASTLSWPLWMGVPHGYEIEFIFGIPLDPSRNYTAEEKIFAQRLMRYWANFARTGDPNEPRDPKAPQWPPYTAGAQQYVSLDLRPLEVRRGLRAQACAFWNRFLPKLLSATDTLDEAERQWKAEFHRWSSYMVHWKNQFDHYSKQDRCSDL

SMILES | Ki [1] [nM] | Activity [2] [%] | Activity [3] [mV/ms] | Activity [4] | Activity [5] | Activity [6] | IC50 [7] [nM] | concentration at 336 h [8] [ng/mL] | Drug uptake [9] | Activity [10] | Activity [11] | Activity [12] [mV/ms] | Activity [13] | Activity [14] | Activity [15] | Activity [16] | inhibition [17] | Activity [18] [pg/mL] | Activity [19] [pg/mL] | Activity [20]
COc1cc(CNC(=O)CCCCCCNc2c3c(nc4cc(Cl)ccc24)CC2C=C(C)CC3C2)ccc1O (centres undefined) | 0.68 | 23 | 0.262 | inactive | inactive | inactive | 30.6 | < 3000 | Active | Active | inactive | 0.399 | 14 | inactive | 13 | Dose-dependent effect | 7.4% |  |  | 
COc1cc(CNC(=O)Cc2cn(CCCCC3=CC4Cc5nc6cc(Cl)ccc6c(N)c5C(C3)C4)nn2)ccc1O (centres undefined) |  |  | 0.296 | inactive | inactive | inactive | 7.3 | 35600 | Active | inactive | inactive | 0.738 | 13 | inactive | 7 |  | inactive | 62.6 | 18.4 | Active

From ChEMBL document CHEMBL4706642, “Discovery of a Potent Dual Inhibitor of Acetylcholinesterase and Butyrylcholinesterase with Antioxidant Activity that Alleviates Alzheimer-like Pathology in Old APP/PS1 Mice” (J Med Chem, 2021)
